Test results published in ChEMBL document CHEMBL1139243, “Synthesis and biological evaluation of a 2-aryl polyhydroxylated pyrrolidine alkaloid-based library” (Bioorg Med Chem, 2008).

Experiments:
[1] = Inhibition of Bacillus stearothermophilus alpha-glucosidase; design: species or system Geobacillus stearothermophilus
Outline: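 Bacillus stearothermophilus α-glucosidase at 0.25–1 units per mL in 100 mM sodium phosphate, pH 6.8, room temperature. Substrate is p-nitrophenyl glycopyranoside at twice Km, with Km 1.5 mM from a Michaelis–Menten fit. Initial hydrolysis rates read at 405 nm. Compounds screened first at a single high concentration; active ones retested at lower concentrations for IC50.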

[2] = Inhibition of almond beta-glucosidase; design: species or system Prunus dulcis
Outline: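 β-Glucosidase at 0.25–1 units per mL in 100 mM sodium phosphate buffer, pH 6.8, room temperature. p-Nitrophenyl glycopyranoside substrate at twice its Michaelis–Menten Km. Initial hydrolysis rates read spectrophotometrically at 405 nm. Compounds screened first at one concentration; actives retested at lower levels for IC50.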

[3] = Inhibition of Helix pomatia beta-mannosidase
Outline: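 β-Mannosidase at 0.25–1 units per mL in 100 mM sodium citrate, pH 6.4, room temperature. p-Nitrophenyl glycopyranoside substrate at twice its Michaelis–Menten Km. Initial velocities read at 405 nm. Compounds screened first at a single concentration; those active titrated lower for IC50.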

[4] = Inhibition of yeast alpha-glucosidase; design: species or system Saccharomyces cerevisiae
Outline: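 Yeast α-glucosidase at 0.25–1 units per mL in 100 mM sodium phosphate, pH 6.8, room temperature. p-Nitrophenyl glycopyranoside substrate at twice Km, with Km 0.19 mM from a Michaelis–Menten fit. Initial velocities monitored at 405 nm. Compounds screened first at a single concentration; actives titrated lower to get IC50.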

[5] = Inhibition of yeast alpha-glucosidase by Lineweaver-Burke double reciprocal plot; design: species or system Saccharomyces cerevisiae

Row | IC50 [1] [µM] | IC50 [2] [µM] | IC50 [3] [µM] | IC50 [4] [µM] | Ki [5] [µM] | SMILES
1 | > 200 | > 200 | 86 | > 200 |  | COc1ccc([C@@H]2[C@@H](O)[C@H](O)[C@@H](CO)N2C)c(OC)c1
2 | 10 | > 200 | > 200 | 24 |  | OC[C@H]1N[C@H](c2ccc(O)cc2)[C@@H](O)[C@@H]1O [RADICAMINE B]
3 | 9.2 | > 200 | 61 | 38 |  | COc1ccc([C@@H]2[C@@H](O)[C@H](O)[C@@H](CO)N2C)cc1
4 | > 200 | > 200 | > 200 | > 200 |  | COc1ccc([C@H]2[C@H](O)[C@@H](O)[C@H](CO)N2C)cc1
5 | 36 | 197 | 93 | 10 |  | OC[C@H]1N[C@H](c2ccccc2)[C@@H](O)[C@@H]1O
6 | 1.8 | 34 | 52 | 1.1 | 0.7 | COc1ccc([C@H]2N[C@H](CO)[C@@H](O)[C@@H]2O)cc1OC
7 | > 200 | > 200 | 184 | 28 |  | COc1ccc([C@@H]2[C@@H](O)[C@H](O)[C@@H](CO)N2C)cc1O
8 | 4 | 169 | > 200 | 2.6 |  | COc1ccc(OC)c([C@H]2N[C@H](CO)[C@@H](O)[C@@H]2O)c1
9 | > 200 | > 200 | > 200 | 21 |  | COc1ccc([C@@H]2N[C@@H](CO)[C@H](O)[C@H]2O)cc1
10 | > 200 | > 200 | > 200 | 6 |  | COc1ccc([C@@H]2N[C@@H](CO)[C@H](O)[C@H]2O)cc1OC
11 | > 200 | > 200 | 113 | > 200 |  | COc1ccc([C@@H]2N[C@@H](CO)[C@H](O)[C@H]2O)cc1O [L-RADICAMINE A]
12 | 8.4 | 96 | 172 | 7.8 |  | COc1ccc([C@H]2N[C@H](CO)[C@@H](O)[C@@H]2O)c(OC)c1
13 | 8.8 | 122 | 21 | 0.5 |  | COc1ccc([C@H]2N[C@H](CO)[C@@H](O)[C@@H]2O)cc1
14 | 31 |  |  | 2.4 |  | COc1cccc([C@H]2N[C@H](CO)[C@@H](O)[C@@H]2O)c1
15 | 12 | > 200 | 66 | 4.2 |  | COc1ccc([C@H]2N[C@H](CO)[C@@H](O)[C@@H]2O)cc1O [RADICAMINE A]
16 | > 200 | > 200 | > 200 | > 200 |  | CCCCN1[C@H](CO)[C@@H](O)[C@H](O)[C@H]1c1ccc(OC)c(O)c1
17 | 24 | > 200 | > 200 | 72 |  | COc1ccc([C@@H]2[C@@H](O)[C@H](O)[C@@H](CO)N2C)cc1OC
18 | > 200 | > 200 | > 200 | > 200 |  | COc1ccc(OC)c([C@@H]2[C@@H](O)[C@H](O)[C@@H](CO)N2C)c1
